Source: ChEMBL document CHEMBL4819061, “New bioactive 5-arylcarboximidamidopyrazolo[3,4-c]pyridines: Synthesis, cytotoxic activity, mechanistic investigation and structure-activity relationships” (Eur J Med Chem, 2021)
Activity calls are given as the source filed them. The rule behind the calls is not given here.

Experiments:
[1] = molecular target: RAC-alpha serine/threonine-protein kinase (Homo sapiens) (UniProt P31749); experiment: Inhibition of AKT phosphorylation at Ser473 residue in human HT-1080 cells at 20 uM after 15 mins by Western blotting analysis; conditions: time 15.0 mins
Chain of RAC-alpha serine/threonine-protein kinase (Homo sapiens) (P31749 whole entry): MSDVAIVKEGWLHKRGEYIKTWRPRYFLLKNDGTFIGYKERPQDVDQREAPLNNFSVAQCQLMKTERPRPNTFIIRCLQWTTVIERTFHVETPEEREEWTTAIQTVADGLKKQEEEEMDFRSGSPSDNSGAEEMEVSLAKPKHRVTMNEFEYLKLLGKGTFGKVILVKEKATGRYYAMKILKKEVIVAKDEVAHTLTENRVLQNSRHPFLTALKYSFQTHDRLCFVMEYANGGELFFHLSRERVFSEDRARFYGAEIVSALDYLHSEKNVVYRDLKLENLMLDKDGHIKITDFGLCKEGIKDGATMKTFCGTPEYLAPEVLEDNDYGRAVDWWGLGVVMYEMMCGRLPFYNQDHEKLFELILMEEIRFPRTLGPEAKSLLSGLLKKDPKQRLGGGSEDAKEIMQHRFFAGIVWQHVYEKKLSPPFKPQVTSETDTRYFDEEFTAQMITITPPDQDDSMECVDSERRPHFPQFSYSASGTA

[2] = system: MDA-MB-231; experiment: Cytotoxicity against human MDA-MB-231 cells assessed as reduction in cell viability incubated for 72 hrs by MTT assay; format: functional, cell-based; conditions: MDA-MB-231, 72 h
Summary of the method: (§1)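 Cancer lines (MDA-MB-231, HT-1080, PC-3) were grown in DMEM with 10% FBS and penicillin/streptomycin at 37 °C in 5% CO₂. About 5000 cells/well adhered overnight, then serial compound dilutions were added for 72 h, with matching DMSO dilutions (0.5–0.0008% v/v) as controls. MTT (1 mg/ml final, serum-free phenol-red-free DMEM) ran 4 h, was solubilised in 2-propanol, and OD read at 550 nm (ref 690). IC50 is the concentration halving OD versus untreated, mean of three independent experiments.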

[3] = system: HT-1080; experiment: Cytotoxicity against human HT-1080 cells assessed as reduction in cell viability incubated for 72 hrs by MTT assay; format: functional, cell-based; conditions: HT-1080, 72 h
Summary of the method: as §1

[4] = molecular target: MAP kinase p38 (Homo sapiens) (UniProt O15264+Q15759+Q16539+P53778); experiment: Induction of p38 MAPK phosphorylation in human HT-1080 cells at 20 uM after 15 mins by Western blotting analysis
[5] = system: HT-1080; experiment: Induction of apoptosis in human HT-1080 cells assessed as increase in PARP cleavage at 2 uM after 24 hrs by Western blotting analysis
[6] = system: HT-1080; experiment: Inhibition of ERK phosphorylation in human HT-1080 cells at 20 uM after 15 mins by Western blotting analysis
[7] = system: HT-1080; experiment: Induction of cell cycle arrest in human HT1080 cells assessed as accumulation at G2/M phase at 2 uM incubated for 24 hrs by RNase/PI staining based flow cytometric analysis (reference value: 47.55 %); format: functional
[8] = system: AG1523; experiment: Cytotoxicity against human AG01523 cells assessed as reduction in cell viability incubated for 72 hrs by MTT assay; format: cell-based; conditions: AG1523, 72 h
[9] = system: HT-1080; experiment: Induction of cell cycle arrest in human HT1080 cells assessed as accumulation at G0/G1 phase at 2 uM incubated for 24 hrs by RNase/PI staining based flow cytometric analysis (reference value: 32.86 %); format: functional
[10] = system: PC-3; experiment: Cytotoxicity against human PC-3 cells assessed as reduction in cell viability incubated for 72 hrs by MTT assay; format: functional, cell-based; conditions: PC-3, 72 h
Summary of the method: as §1

[11] = system: HT-1080; experiment: Induction of cell cycle arrest in human HT1080 cells assessed as accumulation at S phase at 2 uM incubated for 24 hrs by RNase/PI staining based flow cytometric analysis (reference value: 19.59 %); format: functional
[12] = system: HT-1080; experiment: Induction of cell cycle arrest in human HT1080 cells assessed as accumulation at sub-diploid phase at 2 uM incubated for 24 hrs by RNase/PI staining based flow cytometric analysis (reference value: 5.36 %); format: functional

SMILES: COc1ccc(Cn2nc(-c3ccccc3)c3cc(C(=N)Nc4ccc(N5CCN(C)CC5)cc4)nc(Nc4cc(OC)c(OC)c(OC)c4)c32)cc1
- inhibition [1]: Active
- IC50 [2]: 890 nM
- IC50 [3]: 1200 nM
- Activity [4]: Active
- Activity [5]: Active
- inhibition [6]: Active
- Activity [7]: 9.29%
- IC50 [8]: 1810 nM
- Percentage of cells in G0/G1 phase [9]: 26.67%
- IC50 [10]: 1240 nM
- Activity [11]: 64.04%
- Percent of cells in sub-diploid (sub-G1) phase [12]: 27.79%
